# Assay outcomes as filed in PubChem.
# Most compounds without a hit are left out; they make up all but 1.6% or so of the library.
# FLuc act counter = firefly luciferase counter-screen for stimulation assays; P08659; ATPlite luciferase biochemical, luminescence, 10 min; 0 = ATP-free wells, 1 = DMSO control; activation factor at 10 µM; 200,000 tested, under 10 active; AID 1027;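 active = luciferase activation factor, scaled between plate controls, of at least 2 with compound at 10 µM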
# Target sequence (P08659 whole entry, looked up): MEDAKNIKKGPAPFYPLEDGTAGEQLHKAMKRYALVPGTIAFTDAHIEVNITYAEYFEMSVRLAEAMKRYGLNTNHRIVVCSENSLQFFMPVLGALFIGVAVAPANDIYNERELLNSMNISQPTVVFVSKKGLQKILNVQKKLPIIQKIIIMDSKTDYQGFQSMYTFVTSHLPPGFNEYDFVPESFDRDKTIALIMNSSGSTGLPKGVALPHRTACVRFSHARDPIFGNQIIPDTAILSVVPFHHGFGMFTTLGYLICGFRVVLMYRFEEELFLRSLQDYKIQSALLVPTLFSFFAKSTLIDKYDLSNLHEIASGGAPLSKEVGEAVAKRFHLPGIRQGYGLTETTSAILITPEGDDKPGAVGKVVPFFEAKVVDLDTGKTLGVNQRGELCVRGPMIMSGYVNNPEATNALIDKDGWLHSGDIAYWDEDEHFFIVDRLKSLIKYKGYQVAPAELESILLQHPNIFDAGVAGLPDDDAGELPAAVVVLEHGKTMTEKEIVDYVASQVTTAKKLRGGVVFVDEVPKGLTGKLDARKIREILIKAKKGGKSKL
#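 System: luciferase plus luciferin reagent, cell-free; medium: PBS as buffer for the ATP substrate; dosing: test compounds dosed from 2 mM stocks in 100% DMSO; timing: 10 min post-reagent at room temperature; measured by: luminescence measurement of luciferase light output; evaluation: luciferase activation, seen as luminescence increase over controls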
# FLuc inh counter = Photinus pyralis luciferase inhibition counter-screen; ATPLite firefly luciferase biochemical luminescence, 10 min; inhibition, % at 10 µM; 1.5% of 200,000 active;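 active = inhibition above about 50% when tested at 10 µM, limit read from the data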
# PPC-1+TRAIL kill = PPC-1 cancer cell killing with TRAIL present. PPC-1 cells + TRAIL, ATPLite viability luminescence. cell killing (% activity), % at 4 µM or 5 µM. 0.41% of 220,000 active;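 active = cell killing above 50% in the first pass at 4 µM, then a duplicate retest at 5 µM averaging 50% or more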;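 also: plate controls were cells with TRAIL plus DMSO for no effect and medium-only wells lacking cells for full effect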
# TRAIL sens C8 = caspase-8 TRAIL sensitization; NB7+C8 cells + TRAIL, ATPlite viability luminescence; inhibition (viability loss, TRAIL sensitization), % at 10 µM; 1% of 360,000 active;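 active = compounds causing at least 50% loss of cell viability in the single-dose screen, relative to plate controls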
# PPC-1 tox = kills PPC-1 cells; cytotoxicity, % at 5 µM; shares compounds with PPC-1+TRAIL kill; 50% of 1,200 active; AID 1447; PPC-1 viability, ATPlite luminescence, overnight;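 active = reconfirmed compounds whose average cytotoxicity reaches 50% or more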;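 also: 0% = DMSO-treated cells and 100% = wells holding medium but no cells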
# Numbers without * were called inactive; . = no result given.
SMILES,FLuc act counter,FLuc inh counter,PPC-1+TRAIL kill,TRAIL sens C8,PPC-1 tox
CCCn1cnc2cc(NC(=O)c3ccco3)ccc21,.,.,.,46,.
COc1cc2c(=O)n(CC3CCCO3)c(=O)n(CC(=O)Nc3ccccc3)c2cc1OC (configuration not stated),.,.,.,2,.
COc1ccc(C(=O)NC(C)c2ccc(-n3ccnc3)cc2)cc1[N+](=O)[O-] (configuration not stated),.,.,.,-13,.
CCN(C(=O)CN(C)Cc1cccc(Cl)c1Cl)c1c(N)n(Cc2ccccc2)c(=O)[nH]c1=O,1,-3,4,-2,.
CCCOc1ccc(-c2nnc(-c3cccs3)o2)cc1,0.6,40,2,32,.
O=C(O)c1ccc2c(c1)C(=O)N(c1cccc(-c3nc4ccccc4s3)c1)C2=O,0.7,34,39,49,37
Cc1ccc(C)c(NS(=O)(=O)c2cc(C(N)=O)ccc2C)c1,1.1,-6,16,2,-1
Cc1cccc(-n2ncc3c(N(C)C4CCCCC4)ncnc32)c1,.,.,80*,88*,82*
Cc1ccc(C(C)C)cc1C(=O)CC1(O)C(=O)N(C)c2ccccc21 (configuration not stated),1.1,-5,-3,0,-7
CCOC(=O)Nc1ccc(S(=O)(=O)NCCCN2CCOCC2)cc1,1.1,-6,9,-1,6
COc1ccc2nc(NC(=O)c3ccccc3C(=O)O)sc2c1,.,.,.,15,.
O=C(O)c1c2c(nc3ccccc13)/C(=C/c1ccc(O)cc1)CC2,0,96*,48,58*,49
COc1ccc(Cl)cc1-c1nc(-c2ccc(NC(=O)c3ccncc3)cc2)no1,.,.,.,18,.
COCCCNC(=O)c1ccc2c(=O)n(Cc3ccc(Cl)cc3)c(=S)[nH]c2c1,.,.,.,20,.
COc1ccc(S(=O)(=O)Nc2ccccn2)c(C)c1C,1,-2,-5,-3,-2
Oc1ccc(N=Nc2ccc3c(c2)OCO3)c2ccccc12,.,.,34,.,32
CCC(=O)Nc1cc2nn(-c3ccc(OC)cc3)nc2cc1C,0.3,69*,58*,59*,49
Cc1ccc(C(=O)/C=C/Nc2ccc([N+](=O)[O-])cc2Br)cc1,0.6,39,28,30,.
COc1cccc(/C=C/C(=O)OCC(=O)NC2CCCCCC2)c1,.,.,.,-10,.
CN(C)S(=O)(=O)c1ccc(C(=O)NCCOc2ccccc2)cc1,1.1,-8,-15,-11,-2
COc1ccc(S(=O)(=O)N2CCC(C(=O)NCCC(=O)NCc3ccccc3OC)CC2)cc1,.,.,.,-2,.
O=C(O)CSc1ncnc2nc[nH]c12,1.1,-6,-3,11,.
O=C(CCCN1C(=O)CCC1=O)Nc1ccc2c(c1)OCO2,1,2,8,-2,9
CCOc1ccc(C2C(C#N)=C(N)SC(N)=C2C#N)cc1OCC,1.1,-11,5,18,9
C/C(=N\NC(=O)c1ccccc1O)c1cccs1,0.1,92*,58*,70*,54*
SMILES,FLuc act counter,FLuc inh counter,PPC-1+TRAIL kill,TRAIL sens C8,PPC-1 tox
CCCOc1ccc2cc(-c3ccccn3)c(=O)oc2c1,0.1,92*,79*,89*,80*
O=C(CCNc1n[nH]c(=O)[nH]c1=O)N/N=C\c1cccc(OCc2ccccc2)c1,1.1,-6,14,-13,.
Cc1ccccc1-c1nc(-c2ccccn2)no1,0,95*,84*,87*,80*
O=C(O)CC(NC(=O)c1ccccc1NC(=O)c1ccccc1)C(=O)O (configuration not stated),1,-4,5,-4,3
Cc1cc(/C=N/Nc2ncnc(N)c2[N+](=O)[O-])c(C)n1-c1ccccc1,.,.,86*,85*,87*
c1ccc(Nc2ncnc3c2oc2ccccc23)cc1,0.9,7,5,18,1
COc1cc(/C=C(/C(=O)c2cccs2)c2nc3ccccc3[nH]2)cc(OC)c1O,0.2,77*,22,37,34
CCn1c(SCC(=O)N(C)c2ccccc2)nc2c([nH]c3ccccc32)c1=O,.,.,.,12,.
COc1ccccc1CN1CCNC(=O)C1CC(=O)NCc1cn(C)nc1C (configuration not stated),1,3,.,6,.
O=C1[C@@H](Oc2ccccc2)[C@@H](c2cccnc2)N1c1ccccc1,.,.,.,22,.
COc1cccc(-c2nnn(CC(=O)Nc3cc(OC)c(NC(=O)c4ccco4)cc3OC)n2)c1,1,-1,8,-3,19
N#Cc1ccccc1OCc1cccc(S(=O)(=O)N2CCOCC2)c1,.,.,.,8,.
CCCc1cc(NCCCO)n2c(nc3ccccc32)c1C#N,.,.,13,7,.
CCCCCCCn1c2c(c(=N)c3ccccc31)CCC2,1.1,-6,18,60*,17
CC1CCc2c(sc3ncnc(SCC(=O)N(C)C4CCS(=O)(=O)C4)c23)C1 (configuration not stated),.,.,.,3,.
CCCCCc1ccc(OCCCC[n+]2ccc(C)cc2)c(CCCCC)c1,1,1,27,46,9
O=C(CSc1nnc(NC(=O)c2ccccc2Cl)s1)NC1CC1,.,.,.,19,.
O=C(COC(=O)c1ccc2c(c1)C(=O)N(c1cccc3ncccc13)C2=O)c1ccc(Cl)cc1,1,-2,12,8,.
Cc1cc(Cl)ccc1OC(C)C(=O)Nc1ccc(C(=O)Nc2ccccc2C(=O)O)cc1 (configuration not stated),.,.,.,-4,.
COc1ccc(-c2nc(-c3ccccn3)no2)cc1,0,98*,93*,96*,92*
Cc1cc2nc3ccc(=[N+](C)C)cc-3sc2cc1N,.,.,72*,51*,72*
Oc1ccccc1N=Nc1nc(-c2ccccc2)c(-c2ccccc2)[nH]1,1,-2,21,-1,23
CN(c1cccc(NC(=O)c2ccc(C(C)(C)C)cc2)c1)S(C)(=O)=O,0.2,80*,41,73*,53*
Cc1ccc(NC(=O)c2c(C)noc2C)cc1,1.1,-13,-10,-6,-13
CCCCCCN1C=CC(=C2C(=O)c3ccccc3C2=O)C=C1,0.1,94*,81*,92*,80*
SMILES,FLuc act counter,FLuc inh counter,PPC-1+TRAIL kill,TRAIL sens C8,PPC-1 tox
CCN1CCN(Cc2ccc(NC(=O)c3cc(NC(=O)C(=O)c4c[nH]c5ccccc45)cc(OC)c3)cc2C(F)(F)F)CC1,.,.,17,93*,20
COC(=O)c1ccc(Nc2nc(C)cc(=O)[nH]2)cc1,1,0,3,-4,15
CC1=C(/C=C/C(C)=C/C=C/C(C)=C\C(=O)O)C(C)(C)CCC1,.,.,.,9,.
Cc1ccc2nc(-c3ccc(NC(=O)Cc4cccs4)cc3)[nH]c2c1,0.9,11,7,18,.
Cc1nc(NC(=O)c2ccccc2)sc1C,.,.,.,18,.
CC(C)Cc1cc(C(=O)Nc2cccc(O)c2)no1,.,.,63*,64*,61*
